# Laboratory results as given in ChEMBL document CHEMBL1143782, “Alpha-aminothiazole-gamma-aminobutanoic amides as potent, small molecule CCR2 receptor antagonists” (Bioorg Med Chem Lett, 2007).
# Legend:
# [1] = molecular target: T1, C-C chemokine receptor type 2 (Homo sapiens, UniProt P41597); assay: Displacement of [125I]MCP1 from human CCR2 expressed in monocytes; assay type: cell-based
# How it was run: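 Human CCR2 binding was read as inhibition of 125I-MCP-1 binding to monocyte cells stably transfected with CCR2. The assay was run in the presence of 0.5% BSA, using membranes of these cells.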
# Target sequence in this assay (P41597 whole entry): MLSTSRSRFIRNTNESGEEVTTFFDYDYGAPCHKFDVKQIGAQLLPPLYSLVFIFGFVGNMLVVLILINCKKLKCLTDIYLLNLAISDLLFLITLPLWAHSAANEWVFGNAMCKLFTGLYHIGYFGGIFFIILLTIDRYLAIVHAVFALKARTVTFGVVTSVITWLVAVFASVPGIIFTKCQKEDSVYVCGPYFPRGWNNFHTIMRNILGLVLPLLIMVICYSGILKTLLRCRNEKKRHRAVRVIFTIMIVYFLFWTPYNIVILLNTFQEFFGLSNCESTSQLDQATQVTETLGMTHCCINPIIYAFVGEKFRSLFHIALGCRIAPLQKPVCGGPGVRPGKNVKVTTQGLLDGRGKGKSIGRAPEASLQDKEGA
# [2] = molecular target: C-C chemokine receptor type 2 (Mus musculus, UniProt P51683); assay: Displacement of [125I]MCP1 from mouse CCR2 expressed in monocytes; assay type: cell-based
# [3] = Tmax in Sprague-Dawley rat; assay type: ADME, organism-based; details: in vivo
# [4] = Clearance in Sprague-Dawley rat; assay type: ADME, organism-based; details: in vivo
# [5] = Volume of distribution in Beagle dog; assay type: ADME, organism-based, Canis lupus familiaris; details: in vivo, read-out: Vdss
# [6] = Tmax in Beagle dog; assay type: ADME, organism-based, Canis lupus familiaris; details: in vivo
# [7] = molecular target: T2, C-C chemokine receptor type 3 (Homo sapiens) (UniProt P51677); assay: Inhibition of CCR3 at 1uM
# T2 sequence (whole entry): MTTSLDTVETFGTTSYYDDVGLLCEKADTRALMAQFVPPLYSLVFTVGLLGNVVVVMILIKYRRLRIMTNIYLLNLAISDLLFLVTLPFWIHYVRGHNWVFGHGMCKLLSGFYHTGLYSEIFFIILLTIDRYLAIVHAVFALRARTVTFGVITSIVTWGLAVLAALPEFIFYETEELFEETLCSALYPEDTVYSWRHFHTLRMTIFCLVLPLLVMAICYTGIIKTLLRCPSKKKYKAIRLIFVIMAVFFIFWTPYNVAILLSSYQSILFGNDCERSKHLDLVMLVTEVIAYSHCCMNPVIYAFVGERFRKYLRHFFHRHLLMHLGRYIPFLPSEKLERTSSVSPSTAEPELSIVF
# [8] = Cmax in Sprague-Dawley rat; assay type: ADME, organism-based; details: in vivo
# [9] = Bioavailability in Beagle dog; assay type: ADME, organism-based, Canis lupus familiaris; details: in vivo
# [10] = Bioavailability in Sprague-Dawley rat; assay type: ADME, organism-based; details: in vivo
# [11] = Half life in Beagle dog; assay type: ADME, organism-based, Canis lupus familiaris; details: in vivo
# [12] = molecular target: Substance-P receptor (Homo sapiens) (UniProt P25103); assay: Inhibition of NK1 receptor at 1uM
# [13] = molecular target: C-X-C chemokine receptor type 4 (Homo sapiens) (UniProt P61073); assay: Inhibition of CXCR4 at 1uM
# [14] = molecular target: T3, C-C chemokine receptor type 4 (Homo sapiens) (UniProt P51679); assay: Inhibition of CCR4 at 1uM
# T3 sequence (whole entry): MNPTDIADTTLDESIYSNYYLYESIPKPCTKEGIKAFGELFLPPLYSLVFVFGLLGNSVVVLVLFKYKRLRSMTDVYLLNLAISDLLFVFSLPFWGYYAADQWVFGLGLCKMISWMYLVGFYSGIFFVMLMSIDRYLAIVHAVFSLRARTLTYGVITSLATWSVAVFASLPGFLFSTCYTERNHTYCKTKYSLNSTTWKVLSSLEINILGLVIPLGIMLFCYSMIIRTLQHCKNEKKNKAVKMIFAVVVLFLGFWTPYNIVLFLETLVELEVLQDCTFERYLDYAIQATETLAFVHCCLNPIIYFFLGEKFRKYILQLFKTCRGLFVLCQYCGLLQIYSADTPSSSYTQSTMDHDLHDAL
# [15] = Clearance in Beagle dog; assay type: ADME, organism-based, Canis lupus familiaris; details: in vivo
# [16] = molecular target: T4, C-C chemokine receptor type 1 (Homo sapiens) (UniProt P32246); assay: Inhibition of CCR1 at 1uM
# T4 sequence (whole entry): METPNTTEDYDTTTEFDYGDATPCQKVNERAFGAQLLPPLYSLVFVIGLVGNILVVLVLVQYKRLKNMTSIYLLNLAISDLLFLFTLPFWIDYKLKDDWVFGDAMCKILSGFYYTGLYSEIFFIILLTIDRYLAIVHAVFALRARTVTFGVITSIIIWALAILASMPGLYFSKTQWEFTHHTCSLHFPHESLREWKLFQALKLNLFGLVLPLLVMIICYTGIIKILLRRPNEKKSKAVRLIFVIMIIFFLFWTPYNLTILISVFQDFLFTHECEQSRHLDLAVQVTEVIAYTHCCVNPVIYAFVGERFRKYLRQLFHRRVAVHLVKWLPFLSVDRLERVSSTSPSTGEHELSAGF
# [17] = Volume of distribution in Sprague-Dawley rat; assay type: ADME, organism-based; details: in vivo, read-out: Vdss
# [18] = molecular target: C-C chemokine receptor type 5 (Homo sapiens) (UniProt P51681); assay: Inhibition of CCR5 at 1uM
# [19] = Cmax in Beagle dog; assay type: ADME, organism-based, Canis lupus familiaris; details: in vivo
# [20] = Half life in Sprague-Dawley rat; assay type: ADME, organism-based; details: in vivo
# [21] = molecular target: T1, C-C chemokine receptor type 2; assay: Displacement of [125I]MCP-1 from human CCR2 expressed in monocytes 1 uM; assay type: cell-based
# Target sequence in this assay (P41597 whole entry, looked up): as the sequence (P41597 whole entry) above
# Chain of C-C chemokine receptor type 2 (Mus musculus, UniProt P51683) (P51683 whole entry): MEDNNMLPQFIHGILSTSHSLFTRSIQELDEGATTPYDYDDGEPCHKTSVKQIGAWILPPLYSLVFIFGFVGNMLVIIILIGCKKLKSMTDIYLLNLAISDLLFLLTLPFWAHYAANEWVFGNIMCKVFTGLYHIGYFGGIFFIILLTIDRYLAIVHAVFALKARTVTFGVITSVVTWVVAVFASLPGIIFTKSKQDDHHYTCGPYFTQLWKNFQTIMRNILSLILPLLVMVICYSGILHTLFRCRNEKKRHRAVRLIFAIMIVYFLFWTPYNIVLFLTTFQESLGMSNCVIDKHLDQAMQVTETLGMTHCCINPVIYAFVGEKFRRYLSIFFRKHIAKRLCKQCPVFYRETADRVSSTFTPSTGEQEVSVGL
# Chain of C-C chemokine receptor type 5 (Homo sapiens) (P51681 whole entry, looked up): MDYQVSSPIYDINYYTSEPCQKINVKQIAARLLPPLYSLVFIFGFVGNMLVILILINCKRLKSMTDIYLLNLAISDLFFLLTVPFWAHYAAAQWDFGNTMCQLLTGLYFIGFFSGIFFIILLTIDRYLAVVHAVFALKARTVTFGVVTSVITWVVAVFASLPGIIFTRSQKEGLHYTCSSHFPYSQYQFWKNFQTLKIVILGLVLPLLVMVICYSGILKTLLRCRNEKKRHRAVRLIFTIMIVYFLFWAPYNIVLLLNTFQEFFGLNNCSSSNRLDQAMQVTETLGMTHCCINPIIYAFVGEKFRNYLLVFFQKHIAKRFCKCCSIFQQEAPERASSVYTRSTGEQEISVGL
# Chain of C-X-C chemokine receptor type 4 (Homo sapiens) (P61073 whole entry): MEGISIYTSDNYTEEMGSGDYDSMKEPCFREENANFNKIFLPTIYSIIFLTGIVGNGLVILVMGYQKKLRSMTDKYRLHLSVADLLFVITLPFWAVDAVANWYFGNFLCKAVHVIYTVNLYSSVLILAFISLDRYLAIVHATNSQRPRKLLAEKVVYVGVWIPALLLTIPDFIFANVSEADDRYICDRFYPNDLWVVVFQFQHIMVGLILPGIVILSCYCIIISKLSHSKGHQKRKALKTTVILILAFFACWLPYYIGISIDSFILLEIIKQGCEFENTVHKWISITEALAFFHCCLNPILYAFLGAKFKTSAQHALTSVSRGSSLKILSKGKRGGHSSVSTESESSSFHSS
# Chain of Substance-P receptor (Homo sapiens) (P25103 whole entry): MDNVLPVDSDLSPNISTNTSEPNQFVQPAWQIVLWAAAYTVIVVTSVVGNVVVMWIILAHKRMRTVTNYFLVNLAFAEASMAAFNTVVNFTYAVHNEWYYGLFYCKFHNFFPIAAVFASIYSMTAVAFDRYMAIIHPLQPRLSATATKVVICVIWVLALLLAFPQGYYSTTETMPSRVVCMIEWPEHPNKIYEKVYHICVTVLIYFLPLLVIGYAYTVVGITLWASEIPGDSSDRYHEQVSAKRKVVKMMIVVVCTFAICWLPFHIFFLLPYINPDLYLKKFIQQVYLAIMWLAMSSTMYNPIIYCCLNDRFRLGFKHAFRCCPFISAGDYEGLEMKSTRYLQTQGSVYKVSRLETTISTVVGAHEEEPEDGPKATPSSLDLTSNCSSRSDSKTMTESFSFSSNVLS
SMILES,IC50 [1] [nM],other results
CC(C)(C)OC(=O)Nc1nc([C@H](CCN2CCC(c3ccccc3)CC2)C(=O)NCc2cc(C(F)(F)F)cc(C(F)(F)F)c2)cs1,14.3,–
Nc1nc(C(CCN2CCC(n3cnc4ccccc43)CC2)C(=O)NCc2cc(C(F)(F)F)cc(C(F)(F)F)c2)cs1 (stereo unspecified),28.6,–
CC(=O)Nc1nc(C(CCN2CCC3(C=Cc4ccccc43)[C@@H](C)C2)C(=O)NCc2cc(C(F)(F)F)cc(C(F)(F)F)c2)cs1 (stereo partly specified),3,–
Nc1nc([C@H](CCN2CCC(c3ccccc3)CC2)C(=O)NCc2cc(C(F)(F)F)cc(C(F)(F)F)c2)cs1,13.3,–
CC(=O)Nc1nc(C(CCN2CCC(n3cnc4ccccc43)CC2)C(=O)NCc2cc(C(F)(F)F)cc(C(F)(F)F)c2)cs1 (stereo unspecified),3,–
CC(C)(C)C(=O)Nc1nc(C(CCN2CCC(c3ccccc3)CC2)C(=O)NCc2cc(C(F)(F)F)cc(C(F)(F)F)c2)cs1 (stereo unspecified),18,–
Nc1nc(C(CCN2CCC3(C=Cc4ccccc43)CC2)C(=O)NCc2cc(C(F)(F)F)cc(C(F)(F)F)c2)cs1 (stereo unspecified),7.3,–
CC(C)(C)OC(=O)Nc1nc([C@@H](CCN2CCC(c3ccccc3)CC2)C(=O)NCc2cc(C(F)(F)F)cc(C(F)(F)F)c2)cs1,13.3,–
O=C(Nc1nc(C(CCN2CCC(c3ccccc3)CC2)C(=O)NCc2cc(C(F)(F)F)cc(C(F)(F)F)c2)cs1)C1CC1 (stereo unspecified),3.9,–
COC(=O)Nc1nc([C@H](CCN2CCC(c3ccccc3)CC2)C(=O)NCc2cc(C(F)(F)F)cc(C(F)(F)F)c2)cs1,3.5,–
CC(=O)Nc1nc(C(CCN2CCC(c3ccc(F)cc3)CC2)C(=O)NCc2cc(C(F)(F)F)cc(C(F)(F)F)c2)cs1 (stereo unspecified),1.8,–
Nc1nc(C(CCN2CCN(c3ccc(F)cc3)CC2)C(=O)NCc2cc(C(F)(F)F)cc(C(F)(F)F)c2)cs1 (stereo unspecified),–,inhibition [21]: 70%
COC(=O)Nc1nc(C(CCN2CCC(c3ccccc3)CC2)C(=O)NCc2cc(C(F)(F)F)cc(C(F)(F)F)c2)cs1 (stereo unspecified),2.6,–
CS(=O)(=O)Nc1nc(C(CCN2CCC(c3ccccc3)CC2)C(=O)NCc2cc(C(F)(F)F)cc(C(F)(F)F)c2)cs1 (stereo unspecified),36,–
CN(C)C(=O)Nc1nc(C(CCN2CCC(c3ccccc3)CC2)C(=O)NCc2cc(C(F)(F)F)cc(C(F)(F)F)c2)cs1 (stereo unspecified),2.3,–

# Second part, led by results:
IC50 [1] [nM],SMILES,other results
23,C[C@H]1CN(CCC(C(=O)NCc2cc(C(F)(F)F)cc(C(F)(F)F)c2)c2csc(NC(=O)Cc3cccs3)n2)CC[C@]12C=Cc1ccccc12 (stereo partly specified),IC50 [2]: 81 nM
19,C[C@H]1CN(CCC(C(=O)NCc2cc(C(F)(F)F)cc(C(F)(F)F)c2)c2csc(NC(=O)Cc3ccccc3)n2)CC[C@]12C=Cc1ccccc12 (stereo partly specified),IC50 [2]: 165 nM
1.7,CC(=O)Nc1nc(C(CCN2CCC3(C=Cc4ccccc43)CC2)C(=O)NCc2cc(C(F)(F)F)cc(C(F)(F)F)c2)cs1 (stereo unspecified),–
13,C[C@H]1CN(CCC(C(=O)NCc2cc(C(F)(F)F)cc(C(F)(F)F)c2)c2csc(NC(=O)Cc3ccccn3)n2)CC[C@]12C=Cc1ccccc12 (stereo partly specified),IC50 [2]: 79 nM
1.8,CC(=O)Nc1nc([C@H](CCN2CCC(c3ccccc3)CC2)C(=O)NCc2cc(C(F)(F)F)cc(C(F)(F)F)c2)cs1,–
5.2,CC(=O)Nc1nc(C(CCN2CCC(c3ccccc3)CC2)C(=O)NCc2cc(C(F)(F)F)cc(C(F)(F)F)c2)cs1 (stereo unspecified),Tmax [3]: 2.2 h; clearance [4]: 52.5 mL/min/kg; Vd [5]: 4 L/kg; Tmax [6]: 0.5 h; inhibition [7]: 7%; Cmax [8]: 64 nM; bioavailability [9]: 1.6%; bioavailability [10]: 17%; half-life [11]: 2.28 h; inhibition [12]: 56%; inhibition [13]: 27%; inhibition [14]: 86%; clearance [15]: 21.6 mL/min/kg; inhibition [16]: 66%; Vd [17]: 5.3 L/kg; inhibition [18]: 44%; Cmax [19]: 18 nM; half-life [20]: 1.4 h
16,O=C(Nc1nc(C(CCN2CCC(c3ccccc3)CC2)C(=O)NCc2cc(C(F)(F)F)cc(C(F)(F)F)c2)cs1)c1ccccc1 (stereo unspecified),–
5.8,CNC(=O)Nc1nc([C@@H](CCN2CCC3(C=Cc4ccccc43)CC2)C(=O)NCc2cc(C(F)(F)F)cc(C(F)(F)F)c2)cs1,–
14,C[C@H]1CN(CCC(C(=O)NCc2cc(C(F)(F)F)cc(C(F)(F)F)c2)c2csc(NC(=O)c3cccnc3)n2)CC[C@]12C=Cc1ccccc12 (stereo partly specified),IC50 [2]: 186 nM
